Test [1] has as its target Dihydroorotate dehydrogenase (quinone), mitochondrial (Homo sapiens) (UniProt Q02127). Nature of the test: Inhibition of DHODH in human K562 cells assessed as increase in uridine salvage at 200 nM incubated for 24 hrs by 5-ethynyl-uridine incorporation assay. The class given is cell-based.
Test [2] deals with T1, Uridine-cytidine kinase 2 (Homo sapiens, UniProt Q9BZX2).
T1 sequence (Q9BZX2 whole entry): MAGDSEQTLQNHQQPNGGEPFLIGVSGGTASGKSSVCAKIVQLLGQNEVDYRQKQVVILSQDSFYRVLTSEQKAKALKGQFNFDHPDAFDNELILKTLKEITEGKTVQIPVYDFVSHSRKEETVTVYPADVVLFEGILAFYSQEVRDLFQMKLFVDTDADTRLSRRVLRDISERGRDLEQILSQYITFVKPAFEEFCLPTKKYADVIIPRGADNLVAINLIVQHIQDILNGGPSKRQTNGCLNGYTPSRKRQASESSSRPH
The test can be described thus: Inhibition of C-terminally His6-tagged human UCK2 expressed in Escherichia coli BL21(DE3) cells incubated for 15 mins before ATP addition and measured after 60 mins by ADP-Glo kinase assay based HTS assay. In short, it runs like this:
(§1)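 His6-tagged UCK2 (C-terminal tag), purified by Ni-NTA then ion exchange; UCK2 phosphorylates uridine with ATP and ADP-Glo measures the ADP formed, after depleting leftover ATP, as luciferase luminescence. Run in 1536-well format with 0.5 mg/mL BSA, DMSO up to 3%. Primary screen at 33 μM with hit cut-off of 3 SD of the negative control. Confirmation used 8 half-log concentrations, 0.05–167 µM.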
(In ADP-Glo the light output rises with the ADP produced.)

Test [3] addresses T1, Uridine-cytidine kinase 2. Nature of the test: Inhibition of C-terminally His6-tagged human UCK2 expressed in Escherichia coli BL21(DE3) cells incubated for 15 mins before ATP addition and measured after 60 mins by ADP-Glo kinase assay. In short, it runs like this: as §1
Test [4] concerns the target T1, Uridine-cytidine kinase 2. Nature of the test: Non-competitive inhibition of C-terminally His6-tagged human UCK2 expressed in Escherichia coli BL21(DE3) cells using uridine, phosphoenolpyruvate, NADH and varying ATP level by spectrophotometry based pyruvate kinase and lactate dehydrogenase coupled enzyme assay. In short, it runs like this:
(§2)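 Continuous coupled assay of purified C-terminally His6-tagged UCK2. Substrate titration was done with either uridine or ATP varied, at inhibitor 0, 0.5, 1.5 or 4.5 µM. Ki was derived from kinetic analysis of these titrations.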

In test [5] the target is T2, Uridine-cytidine kinase 2 (Homo sapiens) (UniProt Q9BZX2).
T2 sequence (whole entry): T1 sequence (Q9BZX2 whole entry)
The test can be described thus: Inhibition of UCK2 in human K562 cells assessed as inhibition of uridine salvage at 50 uM incubated for 24 hrs by 5-ethynyl-uridine incorporation assay. In kind it is cell-based. In short, it runs like this:
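K562 cells were given compound at 50 µM with 50 µM 5-ethynyl-uridine (5-EU). 5-EU incorporated into cellular RNA was quantified by click chemistry with a fluorescent probe. Dipyridamole at 20 µM served as control.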

Test [6] concerns the target T1, Uridine-cytidine kinase 2. Nature of the test: Non-competitive inhibition of C-terminally His6-tagged human UCK2 expressed in Escherichia coli BL21(DE3) cells using phosphoenolpyruvate, NADH and varying uridine level by spectrophotometry based pyruvate kinase and lactate dehydrogenase coupled enzyme assay. In short, it runs like this: as §2
For test [7], the target named is T3, UMP-CMP kinase (Homo sapiens) (UniProt P30085).
T3 sequence (whole entry): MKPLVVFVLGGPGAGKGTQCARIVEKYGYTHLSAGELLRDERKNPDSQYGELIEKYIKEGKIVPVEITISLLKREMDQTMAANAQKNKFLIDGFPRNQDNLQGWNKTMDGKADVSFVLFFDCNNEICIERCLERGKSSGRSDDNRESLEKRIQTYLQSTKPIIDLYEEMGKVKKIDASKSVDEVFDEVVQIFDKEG
Nature of the test: Inhibition of CMPK1 (unknown origin) by ADP-Glo kinase assay.

Activity calls are given as the source filed them.

Our source for the inhibition, IC50 and Ki values is ChEMBL document CHEMBL4385671, “Discovery of small molecule inhibitors of human uridine-cytidine kinase 2 by high-throughput screening” (Bioorg Med Chem Lett, 2019).

One may read the inhibition as the share of the control response that was lost under treatment. For orientation: IC50 means the concentration that gives 50% inhibition. By Ki is commonly meant the dissociation constant of the complex between target and ligand, obtained from inhibition or displacement. Low readings indicate a stronger hold on the target, high ones a looser hold on the target.

Chain of Dihydroorotate dehydrogenase (quinone), mitochondrial (Homo sapiens) (Q02127 whole entry): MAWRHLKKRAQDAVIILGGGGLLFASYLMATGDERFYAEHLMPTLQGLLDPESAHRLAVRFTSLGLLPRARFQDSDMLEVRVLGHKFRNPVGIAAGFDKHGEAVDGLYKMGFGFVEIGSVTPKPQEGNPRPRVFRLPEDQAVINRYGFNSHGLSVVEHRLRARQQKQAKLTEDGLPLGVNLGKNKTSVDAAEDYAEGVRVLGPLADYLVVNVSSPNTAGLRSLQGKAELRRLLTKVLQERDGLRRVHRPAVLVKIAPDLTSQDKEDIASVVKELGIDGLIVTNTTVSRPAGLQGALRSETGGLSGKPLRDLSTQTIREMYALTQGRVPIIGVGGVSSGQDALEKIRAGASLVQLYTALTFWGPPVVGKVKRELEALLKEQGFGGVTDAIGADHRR

Consider `O=C(N[C@@H]1CCCc2c1[nH]c1ccc(Cl)cc21)c1ccccn1`, for which, in test [1], the inhibition entry is “Active”.
In turn, `CC(C)(C)c1ccc(-c2nc(SCC(=O)Nc3ccc(Cl)cc3)[nH]c(=O)c2C#N)cc1` returned an IC50 in test [2] of 138 µM.
As for `COc1ccccc1NC(=O)CSc1nc(-c2ccc(C(C)(C)C)cc2)c(C#N)c(=O)[nH]1`, it took 80 µM to reach half-maximal inhibition in test [2] (IC50).
On the same count and under the same terms, then `O=C(CSc1nc(-c2ccc(F)cc2)nc2c1Cc1ccccc1O2)Nc1cccc(C(=O)O)c1`, with 166 µM.
Regarding `Cc1ccc(-c2nc3c(c(SCC(=O)Nc4cccc(C(=O)O)c4)n2)Cc2cccc(C)c2O3)cc1`, the concentration for half-maximal inhibition (IC50) turned out to be 3.8 µM in test [3] (read-out: IC50) and 52 µM in test [2]. Moreover, the values for the Ki in test [4] and in test [6] were 1 µM and 3.5 µM, respectively. Besides, in test [5], the inhibition stood at 51.7%.
`O=C(CSCn1[nH]nc2c(=O)nc(Cc3ccc(F)cc3)nc1-2)Nc1ccc(F)cc1`: in test [3], the IC50 result is reported as “Not Active”.
Regarding `Cc1ccccc1NC(=O)CSCn1[nH]nc2c(=O)nc(Cc3ccc(F)cc3)nc1-2`, the inhibition in test [5] came to 26.3%.
For the compound `O=C(CSc1nc(-c2ccc(O)cc2)nc2c1Cc1ccccc1O2)Nc1cccc(C(=O)O)c1`, the IC50 in test [2] stood at 166 µM.
`O=C(CSc1nc2n(-c3ccc(F)cc3)[nH]cc-2c(=O)n1)Nc1ccc(Br)cc1`: the IC50 in test [3] (read-out: IC50) was 16.4 to 16.6 µM; in test [2] it was 9.2 µM. The Ki in test [4] amounted to 12 µM; in test [6] it was 13 µM. In addition, the inhibition in test [5] came out at 31.3%.
`Cc1cc(C)cc(NC(=O)CSCn2[nH]nc3c(=O)nc(Cc4ccc(F)cc4)nc2-3)c1`: the half-maximal inhibitory concentration (IC50) in test [3] (read-out: IC50) was 48 µM; in test [2] it was 18.9 µM. In addition, the Ki in test [4] was determined as 31 µM; in test [6], 50 µM. Further, the inhibition in test [5] was found to be 41.5%. Moreover, the inhibition entry in test [7] is “inactive”.
Regarding `COc1cccc2c1Oc1nc(-c3ccc(C)cc3)nc(SCC(=O)Nc3cccc(C(=O)O)c3)c1C2`, the concentration for half-maximal inhibition (IC50) in test [3] (read-out: IC50) is 11.8 µM. Also, the inhibition in test [5] worked out at 14.9%.
In the same order, the values of `Cc1cccc2c1Oc1nc(-c3ccccc3)nc(SCC(=O)Nc3cccc(C(=O)O)c3)c1C2` are 4.7 µM and 49.6%.
Turning to `Cc1ccc(-c2nc3c(c(SCC(=O)Nc4ccccc4)n2)Cc2cccc(C)c2O3)cc1`, in test [3] (read-out: IC50), the IC50 amounted to 26.8 µM. The inhibition result in test [5] was “inactive”.
Turning to `COc1cccc(NC(=O)CSCn2[nH]nc3c(=O)nc(Cc4ccc(F)cc4)nc2-3)c1`, the half-inhibitory concentration (IC50) entry in test [3] is listed as “Not Active”.
